One block for each compound: values may come before it. The source made the active and inactive calls. The calls are words filed in the database; no cut-off is given here.
How the values were obtained:
[1] = Displacement of [3H]flumazenil from GABAA/BzR complex in bovine cerebral cortex membrane; type: cell membranes, Bos taurus
Method in brief: (§1)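 Bovine cerebral cortex membranes in 50 mM Tris-citrate pH 7.4 incubated with [3H]Ro15-1788 (1–2 nM) for 1 h at 4 °C to equilibrium; nonspecific binding with 10^-5 M diazepam; DMSO ≤1%. Ki from ≥6 concentrations (10^-9–10^-5 M) by curve fitting and Cheng–Prusoff; percent inhibition at 10 µM; five determinations, triplicate.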

Mus musculus [2] = experiment: Anxiolytic effect in CD1 albino mouse at 10 mg/kg, po after 30 mins by light-dark box test; type: functional, organism-based; design: dose 10 mg/kg
Method in brief: (§2)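 Male CD-1 mice (22–24 g); test agent po in 1% CMC, 30 min before a light/dark box session; time (s) spent in the illuminated compartment measured. Means ± SEM of 14–21 mice.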

Mus musculus [3] = experiment: Anticonvulsant activity against pentylenetetrazole-induced seizure in CD1 Albino mouse assessed as shock latency at 30 mg/kg, po after 30 mins; type: functional
Method in brief: (§3)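 Male CD-1 mice (22–24 g), compound suspended in 1% CMC (sonicated) given po in 10 ml/kg; 30 min later PTZ 90 mg/kg sc (in saline). Latency (s) to shock and to convulsions recorded; clonic generalized convulsions counted over 30 min.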

Mus musculus [4] = experiment: Anxiolytic effect in CD1 albino mouse at 30 mg/kg, po after 30 mins by light-dark box test; type: functional, organism-based; design: dose 30 mg/kg; method in brief: as §2
Mus musculus [5] = experiment: Increase in learning and memory performance in CD1 albino mouse at 10 mg/kg, po after 24 hrs by passive avoidance test; type: functional, organism-based; design: dose 10 mg/kg
Method in brief: (§4)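 Passive avoidance in male CD-1 mice treated po 30 min before training; retention tested 24 h later. Latency to enter the dark compartment measured, maximum 60 s (training) and 180 s (retention). Means ± SEM of 15–18 mice.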

Mus musculus [6] = experiment: Anticonvulsant activity against pentylenetetrazole-induced seizure in CD1 Albino mouse assessed as shock latency at 10 mg/kg, po after 30 mins; type: functional; method in brief: as §3
Mus musculus [7] = experiment: Anticonvulsant activity against pentylenetetrazole-induced seizure in CD1 Albino mouse assessed as shock latency at 3 mg/kg, po after 30 mins; type: functional; method in brief: as §3
Mus musculus [8] = experiment: Anticonvulsant activity against pentylenetetrazole-induced seizure in CD1 Albino mouse assessed as convulsant latency at 30 mg/kg, po after 30 mins; type: functional; method in brief: as §3
Mus musculus [9] = experiment: Increase in learning and memory performance in CD1 albino mouse at 30 mg/kg, po after 24 hrs by passive avoidance test; type: functional, organism-based; design: dose 30 mg/kg; method in brief: as §4
Mus musculus [10] = experiment: Effect on motor coordination in CD1 Albino mouse assessed as number of falls in 30 secs at 30 mg/kg, po after 30 mins by rotarod test relative to control; type: functional
Method in brief: (§5)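 Rota-rod at 16 rpm in male CD-1 mice after po dosing in 1% CMC; number of falls in 30 s counted at 15, 30, 45 and 60 min post-administration.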

Mus musculus [11] = experiment: Anticonvulsant activity against pentylenetetrazole-induced seizure in CD1 Albino mouse assessed as convulsant latency at 3 mg/kg, po after 30 mins; type: functional; method in brief: as §3
Mus musculus [12] = experiment: Sedative activity in CD1 albino mouse assessed as reduction of curiosity at 3 mg/kg, po after 30 mins by hole-board test; type: functional, organism-based; design: dose 3 mg/kg
Method in brief: (§6)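 Hole-board: male CD-1 mice given compound po (1% CMC) and placed individually on the board 30 min later, free to explore panel and holes for 5 min; spontaneous motility and exploration (panel and hole movements) scored.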

Mus musculus [13] = experiment: Effect on ethanol-induced sleeping time in CD1 Albino mouse assessed as increase in duration of loss of righting reflex at 10 mg/kg, po after 30 mins; type: functional, organism-based; design: dose 10 mg/kg
Method in brief: (§7)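 Male CD-1 mice dosed po (1% CMC suspension); ethanol 4 g/kg ip given 30 min after the compound. Sleep time taken as duration of loss of righting reflex, end-point 150 min.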

Mus musculus [14] = experiment: Effect on motor coordination in CD1 Albino mouse assessed as number of falls in 30 secs at 3 mg/kg, po after 30 mins by rotarod test; type: functional; method in brief: as §5
Mus musculus [15] = experiment: Effect on ethanol-induced sleeping time in CD1 Albino mouse assessed as increase in duration of loss of righting reflex at 30 mg/kg, po after 30 mins; type: functional, organism-based; design: dose 30 mg/kg; method in brief: as §7
Mus musculus [16] = experiment: Effect on motor coordination in CD1 Albino mouse assessed as number of falls in 30 secs at 10 mg/kg, po after 30 mins by rotarod test relative to control; type: functional; method in brief: as §5
Mus musculus [17] = experiment: Effect on ethanol-induced sleeping time in CD1 Albino mouse assessed as increase in duration of loss of righting reflex at 3 mg/kg, po after 30 mins; type: functional, organism-based; design: dose 3 mg/kg; method in brief: as §7
Mus musculus [18] = experiment: Sedative activity in CD1 albino mouse assessed as reduction of curiosity at 30 mg/kg, po after 30 mins by hole-board test; type: functional, organism-based; design: dose 30 mg/kg; method in brief: as §6
Mus musculus [19] = experiment: Anticonvulsant activity against pentylenetetrazole-induced seizure in CD1 Albino mouse assessed as convulsant latency at 10 mg/kg, po after 30 mins; type: functional; method in brief: as §3
Bos taurus = species on record: Bos taurus; experiment: Displacement of [3H]flumazenil from GABAA/BzR complex in bovine cerebral cortex membrane at 10 uM; type: cell membranes; method in brief: as §1

Ki [1]: 62 nM
Compound: O=C(c1cccs1)c1cnn2c1n[n+]([O-])c1ccc(Cl)cc12

Ki [1]: 3490 nM
Compound: O=C(c1ccccc1)c1cnn2c1n[n+]([O-])c1ccc(Cl)cc12

Ki [1]: 8.9 nM
Compound: O=C(c1cccs1)c1cnn2c1n[n+]([O-])c1ccc(Oc3ccccc3)cc12
Activity (Mus musculus [2]): Active
Activity (Mus musculus [3]): 614.1 s
Activity (Mus musculus [4]): Active
Activity (Mus musculus [5]): Active
Activity (Mus musculus [6]): 279.7 s
Activity (Mus musculus [7]): 224.5 s
Activity (Mus musculus [8]): 766.6 s
Activity (Mus musculus [9]): Active
Activity (Mus musculus [10]): 2 count
Activity (Mus musculus [11]): 460.3 s
Activity (Mus musculus [12]): Active
Activity (Mus musculus [13]): Active
Activity (Mus musculus [14]): 0.8 count
Activity (Mus musculus [15]): Active
Activity (Mus musculus [16]): 1.6 count
Activity (Mus musculus [17]): Active
Activity (Mus musculus [18]): Active
Activity (Mus musculus [19]): 542.6 s

Ki [1]: 1300 nM
Compound: Cn1cccc1C(=O)c1cnn2c1n[n+]([O-])c1ccc(Oc3ccccc3)cc12

Ki [1]: 551 nM
Compound: CC(=O)c1cnn2c1n[n+]([O-])c1ccc(Cl)cc12

Ki [1]: 4200 nM
Compound: COc1ccccc1C(=O)c1cnn2c1n[n+]([O-])c1ccc(Cl)cc12

Ki [1]: 380 nM
Compound: Cn1ccc(C(=O)c2cnn3c2n[n+]([O-])c2ccc(Cl)cc23)c1

Ki [1]: 1240 nM
Compound: COc1ccc(C(=O)c2cnn3c2n[n+]([O-])c2ccc(Cl)cc23)cc1

The next lines start with the compound.

Compound: O=C(c1ccc[nH]1)c1cnn2c1n[n+]([O-])c1ccc(Oc3ccccc3)cc12
Ki [1]: 276 nM

Compound: CCOc1ccc2c(c1)n1ncc(C(=O)c3ccc[nH]3)c1n[n+]2[O-]
Ki [1]: 1840 nM

Compound: CCOc1ccc2c(c1)n1ncc(C(=O)c3cccn3C)c1n[n+]2[O-]
Ki [1]: 819 nM

Compound: CCOc1ccc2c(c1)n1ncc(C(=O)c3cccs3)c1n[n+]2[O-]
Ki [1]: 45 nM

Compound: O=Cc1cnn2c1n[n+]([O-])c1ccc(Cl)cc12
inhibition (Bos taurus): 64%

Compound: O=C(c1cccs1)c1cnn2c1nnc1ccc(Oc3ccccc3)cc12
Ki [1]: 14.7 nM

Compound: CCOc1ccc2c(c1)n1ncc(C(C)=O)c1n[n+]2[O-]
Ki [1]: 902 nM
